# Test results taken from ChEMBL document CHEMBL4371041, “Synthesis and evaluation of thieno[3,2-d]pyrimidine derivatives as novel FMS inhibitors” (Bioorg Med Chem Lett, 2019).
# pIC50: −log10 of the molar value.
# Key:
# [1] = test system: NFS-60; test: Growth inhibition of mouse NFS60 cells after 72 hrs by CellTiter96 AQueous one solution cell proliferation assay; type: functional; settings: NFS-60, 72 h
# [2] = Stability in human hepatocytes assessed as parent compound remaining measured after 60 mins; type: ADME, cell-based, Hepatocyte; settings: read-out: Stability
# [3] = Volume of distribution in CD-1 mouse at 3 mg/kg, iv; type: ADME, organism-based; settings: in vivo
# [4] = Oral bioavailability in CD-1 mouse at 10 mg/kg; type: ADME, organism-based; settings: in vivo
# [5] = Cmax in CD-1 mouse at 3 mg/kg, iv; type: ADME, organism-based; design: dose 3 mg/kg, route intravenous; settings: in vivo
# [6] = AUC (0 to 7 hrs) in CD-1 mouse at 10 mg/kg, po; type: ADME, organism-based; design: time < 7 hr, dose 10 mg/kg, route oral; settings: in vivo
# [7] = Cmax in CD-1 mouse at 10 mg/kg, po; type: ADME, organism-based; design: dose 10 mg/kg, route oral; settings: in vivo
# [8] = Tmax in CD-1 mouse at 10 mg/kg, po; type: ADME, organism-based; settings: in vivo
# [9] = Clearance in CD-1 mouse at 3 mg/kg, iv; type: ADME, organism-based; settings: in vivo
# [10] = Half life in CD-1 mouse at 3 mg/kg, iv; type: ADME, organism-based; settings: in vivo
# [11] = AUC (0 to 7 hrs) in CD-1 mouse at 3 mg/kg, iv; type: ADME, organism-based; design: dose 3 mg/kg, time < 7 hr, route intravenous; settings: in vivo
# [12] = Half life in CD-1 mouse at 10 mg/kg, po; type: ADME, organism-based; settings: in vivo
# [13] = target: Cytochrome P450 3A4 (Homo sapiens, UniProt P08684); test: Inhibition of CYP3A4 in human liver microsomes by LC-MS/MS analysis; type: ADME
# Cytochrome P450 3A4, sequence (P08684 whole entry): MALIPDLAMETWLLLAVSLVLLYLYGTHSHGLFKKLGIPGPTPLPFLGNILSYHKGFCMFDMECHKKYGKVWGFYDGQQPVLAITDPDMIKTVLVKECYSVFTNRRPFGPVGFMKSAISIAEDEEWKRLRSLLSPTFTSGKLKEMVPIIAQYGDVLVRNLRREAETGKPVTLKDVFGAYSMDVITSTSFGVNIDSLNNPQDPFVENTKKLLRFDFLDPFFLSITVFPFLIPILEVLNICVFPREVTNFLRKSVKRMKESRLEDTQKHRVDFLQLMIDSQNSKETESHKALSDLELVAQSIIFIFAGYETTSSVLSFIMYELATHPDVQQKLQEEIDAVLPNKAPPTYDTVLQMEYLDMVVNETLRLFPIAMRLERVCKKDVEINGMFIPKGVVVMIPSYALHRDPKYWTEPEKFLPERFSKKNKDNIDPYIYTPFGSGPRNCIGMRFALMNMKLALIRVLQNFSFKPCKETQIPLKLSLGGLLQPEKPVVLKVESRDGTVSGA
# Method in brief: (§1)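 Reversible CYP inhibition measured in human liver microsomes; metabolite formation quantified by LC/MS/MS.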
# [14] = target: Cytochrome P450 2C9 (Homo sapiens, UniProt P11712); test: Inhibition of CYP2C9 in human liver microsomes by LC-MS/MS analysis; type: ADME; method in brief: as §1
# Cytochrome P450 2C9, sequence (P11712 whole entry): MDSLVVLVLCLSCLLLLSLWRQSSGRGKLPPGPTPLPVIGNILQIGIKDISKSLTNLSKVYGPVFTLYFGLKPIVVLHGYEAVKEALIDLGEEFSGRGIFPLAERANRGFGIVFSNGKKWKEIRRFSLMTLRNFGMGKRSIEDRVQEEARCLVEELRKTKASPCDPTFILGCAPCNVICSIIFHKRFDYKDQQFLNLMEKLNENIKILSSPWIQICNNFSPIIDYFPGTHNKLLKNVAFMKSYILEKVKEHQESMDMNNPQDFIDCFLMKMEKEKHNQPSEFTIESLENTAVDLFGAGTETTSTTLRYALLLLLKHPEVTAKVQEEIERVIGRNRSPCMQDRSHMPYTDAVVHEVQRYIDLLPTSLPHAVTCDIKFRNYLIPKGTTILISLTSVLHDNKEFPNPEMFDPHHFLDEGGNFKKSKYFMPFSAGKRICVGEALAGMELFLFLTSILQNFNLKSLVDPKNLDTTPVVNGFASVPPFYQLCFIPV
# [15] = target: Cytochrome P450 2D6 (Homo sapiens, UniProt P10635); test: Inhibition of CYP2D6 in human liver microsomes by LC-MS/MS analysis; type: ADME; method in brief: as §1
# Cytochrome P450 2D6, sequence (P10635 whole entry): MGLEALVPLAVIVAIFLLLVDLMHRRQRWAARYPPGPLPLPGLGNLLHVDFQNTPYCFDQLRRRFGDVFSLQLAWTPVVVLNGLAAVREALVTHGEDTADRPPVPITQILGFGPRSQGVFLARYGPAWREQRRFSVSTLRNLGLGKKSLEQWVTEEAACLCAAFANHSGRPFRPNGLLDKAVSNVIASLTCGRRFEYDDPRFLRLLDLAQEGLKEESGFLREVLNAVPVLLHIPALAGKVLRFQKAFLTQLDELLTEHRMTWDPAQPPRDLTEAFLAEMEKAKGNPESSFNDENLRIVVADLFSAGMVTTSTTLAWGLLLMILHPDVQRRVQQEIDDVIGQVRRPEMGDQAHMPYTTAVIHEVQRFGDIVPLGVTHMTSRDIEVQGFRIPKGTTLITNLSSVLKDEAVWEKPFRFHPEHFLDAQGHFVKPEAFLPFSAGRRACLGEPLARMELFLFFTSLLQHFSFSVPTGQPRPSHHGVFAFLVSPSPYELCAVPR
# [16] = target: Cytochrome P450 2C19 (Homo sapiens, UniProt P33261); test: Inhibition of CYP2C19 in human liver microsomes by LC-MS/MS analysis; type: ADME; method in brief: as §1
# Cytochrome P450 2C19, sequence (P33261 whole entry): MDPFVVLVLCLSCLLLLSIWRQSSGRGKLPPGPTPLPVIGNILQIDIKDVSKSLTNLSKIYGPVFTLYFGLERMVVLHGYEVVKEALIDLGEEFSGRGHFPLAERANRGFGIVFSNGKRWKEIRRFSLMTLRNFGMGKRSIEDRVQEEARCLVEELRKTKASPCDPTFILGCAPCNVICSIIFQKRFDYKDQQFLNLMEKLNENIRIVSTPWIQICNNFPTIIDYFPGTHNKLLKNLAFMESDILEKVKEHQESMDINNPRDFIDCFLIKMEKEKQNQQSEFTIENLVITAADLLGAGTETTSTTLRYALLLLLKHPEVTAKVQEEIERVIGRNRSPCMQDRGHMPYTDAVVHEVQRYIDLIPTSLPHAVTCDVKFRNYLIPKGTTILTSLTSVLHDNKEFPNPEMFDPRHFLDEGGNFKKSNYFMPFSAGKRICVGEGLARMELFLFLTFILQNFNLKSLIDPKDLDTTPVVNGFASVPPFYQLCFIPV
# [17] = target: Cytochrome P450 1A2 (Homo sapiens, UniProt P05177); test: Inhibition of CYP1A2 in human liver microsomes by LC-MS/MS analysis; type: ADME; method in brief: as §1
# Cytochrome P450 1A2, sequence (P05177 whole entry): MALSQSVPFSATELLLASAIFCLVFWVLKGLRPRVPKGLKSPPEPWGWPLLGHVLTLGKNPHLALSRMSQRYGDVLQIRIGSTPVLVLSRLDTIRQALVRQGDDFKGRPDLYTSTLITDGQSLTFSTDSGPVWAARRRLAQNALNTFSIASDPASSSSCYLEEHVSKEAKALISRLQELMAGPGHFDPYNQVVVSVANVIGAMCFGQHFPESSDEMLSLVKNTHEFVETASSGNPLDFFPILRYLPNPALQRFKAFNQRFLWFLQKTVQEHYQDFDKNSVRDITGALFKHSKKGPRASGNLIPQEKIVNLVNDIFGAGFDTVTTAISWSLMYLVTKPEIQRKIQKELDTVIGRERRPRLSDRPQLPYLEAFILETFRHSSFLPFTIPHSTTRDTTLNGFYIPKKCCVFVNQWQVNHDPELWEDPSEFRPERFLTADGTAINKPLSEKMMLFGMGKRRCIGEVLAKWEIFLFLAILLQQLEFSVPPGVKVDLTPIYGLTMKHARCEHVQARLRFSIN
Structure (SMILES),GI50 [1],also measured
CCc1nn(Cc2cccc(C)n2)c2cccc(NC(=O)c3csc4c(N)ncnc34)c12,> 10000 nM,
Cc1cccc(Cn2nc(Cl)c3c(NC(=O)c4csc5c(N)ncnc45)cccc32)n1,8 nM,remaining at 1 h [2]: 66%
COc1cccc(Cn2nc(Br)c3c(NC(=O)c4csc5c(N)ncnc45)cccc32)n1,34 nM,
Nc1ncnc2c(C(=O)Nc3cccc4c3c(Br)nn4Cc3ccncc3)csc12,135 nM,
Nc1ncnc2c(C(=O)Nc3cccc4c3c(Br)nn4Cc3cccc(F)n3)csc12,233 nM,
Nc1ncnc2c(C(=O)Nc3cccc4c3c(Br)nn4Cc3ccccn3)csc12,2500 nM,
Nc1ncnc2c(C(=O)Nc3cccc4c3c(Br)nn4CC3CCCCC3)csc12,254 nM,
Nc1ncnc2c(C(=O)Nc3cccc4c3c(Br)nn4Cc3ccccc3)csc12,1000 nM,
Cc1cccc(Cn2nc(Br)c3c(NC(=O)c4csc5c(N)ncnc45)cccc32)n1,27.5 to 28 nM,Vd [3]: 1.4 L/kg; bioavailability [4]: 37%; Cmax [5]: 2400 ng/mL; AUC(0-t) at 7 h [6]: 6060 ng·h/mL; Cmax [7]: 1620 ng/mL; Tmax [8]: 1 h; clearance [9]: 6.67 mL/min/kg; half-life [10]: 156 min; AUC(0-t) at 7 h [11]: 5760 ng·h/mL; half-life [12]: 234 min
COc1ccc(COc2ccc(Cc3cnc(N)nc3N)cc2OC)cc1 [GW632580X],94 nM,
CCn1nc(Cn2nc(Br)c3c(NC(=O)c4csc5c(N)ncnc45)cccc32)cc1C(C)C,62 nM,
Nc1ncnc2c(C(=O)Nc3cccc4c3c(Br)nn4Cc3cccc(Br)n3)csc12,243 nM,
Nc1ncnc2c(C(=O)Nc3cccc4c3c(Br)nn4Cc3cccnc3)csc12,77 nM,pIC50 [13]: 6.51; pIC50 [14]: 5.86; pIC50 [15]: < 4.70; pIC50 [16]: 5.69; pIC50 [17]: > 6.60
Cc1cccc(Cn2nc(I)c3c(NC(=O)c4csc5c(N)ncnc45)cccc32)n1,30 nM,
C#CCn1nc(Br)c2c(NC(=O)c3csc4c(N)ncnc34)cccc21,> 10000 nM,
C=Cc1nn(Cc2cccc(C)n2)c2cccc(NC(=O)c3csc4c(N)ncnc34)c12,4460 nM,
COc1ccc(Cn2nc(Br)c3c(NC(=O)c4csc5c(N)ncnc45)cccc32)cc1,2390 nM,
